Test results: ChEMBL document CHEMBL4665753, “Ecdysteroid Derivatives that Reverse P-Glycoprotein-Mediated Drug Resistance” (J Nat Prod, 2020)
Calls of active or inactive are those of the source. The rule behind the calls is not given here.

Assays:
[1] = Cytotoxicity against human peripheral blood lymphocytes assessed as cell growth inhibition after 72 hrs by MTT assay; format: functional; conditions: Lymphocyte
How it was run: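 Resting, non-PHA-stimulated lymphocytes from healthy-donor buffy coats were isolated by density-gradient centrifugation and incubated overnight in RPMI-1640 with 10% FBS. Nonadherent cells were then seeded at 5 × 10^5 cells/mL with a range of compound concentrations for 72 h. Viability was read by MTT at 560 nm. GI50 was taken as 50% proliferation inhibition from log concentration plots.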

[2] = Cytotoxicity against human peripheral blood lymphocytes assessed as cell growth inhibition after 72 hrs in presence of PHA by MTT assay; format: functional; conditions: Lymphocyte
How it was run: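 Lymphocytes from healthy-donor buffy coats were isolated by density-gradient centrifugation and incubated overnight in RPMI-1640 with 10% FBS. Nonadherent cells were reseeded at 5 × 10^5 cells/mL in medium with 2.5 μg/mL PHA so they would proliferate, then exposed to a range of compound concentrations for 72 h. Viability was read by MTT at 560 nm. GI50 was taken as 50% proliferation inhibition.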

[3] = organism: Homo sapiens; test: Stimulation of P-gp ATPase activity (unknown origin) assessed as increase in ATP consumption at 1 uM relative to control; conditions: filed as activator
How it was run: (§1)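 Luminescent P-gp-Glo assay on recombinant human P-gp in a membrane fraction (25 μg), with sodium orthovanadate (100 μM) as ATPase inhibitor. Reactions were started with 10 mM MgATP and stopped after 40 min with luciferase detection reagent; luminescence was read 60 min later. ATP consumption appears as lost luminescence. Activity is given as fold change versus untreated control, mean of three independent experiments.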

[4] = biological target: ATP-dependent translocase ABCB1 (Homo sapiens, UniProt P08183); test: Inhibition of ABCB1 in human […] cells after 2 hrs by Hoechst dye based flow cytometric analysis; format: cell-based
How it was run: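 Medulloblastoma DAOY cells were treated with compounds at 10 μM for 2 h. Cells (10^6/mL) were stained with 5 μg/mL Hoechst 33342 in αMEM with 2% FBS for 90 min at 37 °C, then with 2 μg/mL propidium iodide at 4 °C for 10 min. Side-population cells were gated on PI-negative events on a Hoechst red vs blue plot under UV excitation, acquiring at least 30 000 live events.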

[5] = system: CEM/VLB100; test: Synergistic antiproliferative activity against human CEM/VLB100 cells assessed as reduction in cell viability at 1:10 test compound to vinblastine after 48 hrs by MTT assay
[6] = organism: Homo sapiens; test: Stimulation of P-gp ATPase activity (unknown origin) assessed as increase in ATP consumption at 10 uM relative to control; conditions: filed as activator; how it was run: as §1

Sequence of ATP-dependent translocase ABCB1 (P08183 whole entry): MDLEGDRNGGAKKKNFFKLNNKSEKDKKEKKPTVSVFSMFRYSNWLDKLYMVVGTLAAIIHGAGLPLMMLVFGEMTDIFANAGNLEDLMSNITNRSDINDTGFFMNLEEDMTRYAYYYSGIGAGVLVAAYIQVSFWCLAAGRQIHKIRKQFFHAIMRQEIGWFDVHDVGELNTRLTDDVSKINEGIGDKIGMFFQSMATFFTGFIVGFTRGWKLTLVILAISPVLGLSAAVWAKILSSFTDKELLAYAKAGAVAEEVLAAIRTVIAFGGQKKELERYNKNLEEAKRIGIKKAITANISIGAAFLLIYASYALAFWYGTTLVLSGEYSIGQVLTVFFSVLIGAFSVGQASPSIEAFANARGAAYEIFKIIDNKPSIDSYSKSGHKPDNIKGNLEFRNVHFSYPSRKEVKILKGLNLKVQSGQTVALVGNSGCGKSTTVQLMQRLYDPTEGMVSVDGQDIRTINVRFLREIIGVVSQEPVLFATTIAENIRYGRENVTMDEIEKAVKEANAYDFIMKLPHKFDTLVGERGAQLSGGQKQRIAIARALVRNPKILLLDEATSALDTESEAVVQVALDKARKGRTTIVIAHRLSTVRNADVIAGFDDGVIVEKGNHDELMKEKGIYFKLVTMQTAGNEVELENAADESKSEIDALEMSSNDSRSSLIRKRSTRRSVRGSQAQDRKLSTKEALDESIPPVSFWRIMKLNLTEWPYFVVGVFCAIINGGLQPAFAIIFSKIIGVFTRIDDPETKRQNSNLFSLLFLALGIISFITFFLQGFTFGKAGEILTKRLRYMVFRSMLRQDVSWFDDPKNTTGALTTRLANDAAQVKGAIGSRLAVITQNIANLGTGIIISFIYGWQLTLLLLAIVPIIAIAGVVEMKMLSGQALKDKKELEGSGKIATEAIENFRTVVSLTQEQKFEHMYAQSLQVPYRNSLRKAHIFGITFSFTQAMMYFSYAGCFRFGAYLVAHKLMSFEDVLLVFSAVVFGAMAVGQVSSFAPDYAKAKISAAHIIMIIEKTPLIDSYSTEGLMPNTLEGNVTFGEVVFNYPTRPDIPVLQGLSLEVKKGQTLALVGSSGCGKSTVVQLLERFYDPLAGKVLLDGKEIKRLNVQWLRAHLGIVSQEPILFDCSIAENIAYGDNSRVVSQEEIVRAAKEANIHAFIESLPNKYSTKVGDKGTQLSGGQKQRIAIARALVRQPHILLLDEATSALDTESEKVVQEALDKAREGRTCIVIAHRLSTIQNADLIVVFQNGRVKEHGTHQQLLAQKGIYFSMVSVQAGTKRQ

| fold change (FC) [3] | inhibition (INH) [4] | fold change (FC) [6] | SMILES | GI50 [1] | GI50 [2] | Activity [5] |
| --- | --- | --- | --- | --- | --- | --- |
| 6 | Active | – | CC(C)(O)CC[C@H]1OC2(CCCCC2)O[C@]1(C)[C@H]1CC[C@@]2(O)C3=CC(=O)[C@@H]4C[C@H]5OC6(CCCCC6)O[C@H]5C[C@]4(C)[C@H]3CC[C@]12C | 61.7 µM | 42.8 µM | Active |
| – | Active | 4 | CC(C)(O)CC[C@@H](OC(=O)c1ccccc1)[C@](C)(O)[C@H]1CC[C@@]2(O)C3=CC(=O)[C@@H]4C[C@@H](OC(=O)c5ccccc5)[C@@H](OC(=O)c5ccccc5)C[C@]4(C)[C@H]3CC[C@]12C | > 100 µM | 19.9 µM | Active |
| – | – | 4 | COc1ccc(CCN(C)CCCC(C#N)(c2ccc(OC)c(OC)c2)C(C)C)cc1OC (stereo unspecified) | – | – | – |
